According to ChEMBL document CHEMBL4043299, “Repurposing a Library of Human Cathepsin L Ligands: Identification of Macrocyclic Lactams as Potent Rhodesain and Trypanosoma brucei Inhibitors” (J Med Chem, 2018):
In brackets after ≈: the same amount, converted by molar mass. Activity calls are given as the source filed them. The rule behind the calls is not given here.

What was measured:
[1] = Drug uptake in bloodstream form of Trypanosoma brucei rhodesiense STIB 900 infected NMRI mouse blood at 25 mg/kg, ip bid administered for 4 consecutive days starting 3 days post infection measured at 16 hrs post last dose; assay type: ADME, organism-based; settings: read-out: Drug uptake
[2] = system: Mdr1a; assay: Efflux ratio of permeability across pig LLC-PK1 cells expressing mouse Mdr1a at 1 uM after 3.5 hrs by LC-MS/MS analysis; assay type: ADME, cell-based, Sus scrofa
Method in brief: (§1)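 Porcine kidney LLC-PK1 cells stably transfected with human ABCB1 (MDR1) or mouse Abcb1a (Mdr1a). Cells were grown with 10% FCS and 100 ng/mL colchicine and seeded on permeable inserts, then assayed on day 4. Compound was added at 1 μM to the apical or basolateral side, and transport was run in both directions in triplicate at 37 °C, 5% CO2. Donor and receiver were sampled at 3.5 h and quantified by LC–MS/MS. Lucifer yellow was used as the monolayer tightness control.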

[3] = Plasma concentration in rat at 3 mg/kg administered via infusion over 30 mins; assay type: ADME, organism-based; settings: iv
Method in brief: (§2)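 Rats given 3 mg kg⁻¹ by infusion over 30 min, then sacrificed; plasma, brain and CSF concentrations measured; ratios to plasma derived; average of three independent measurements.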

[4] = target: Rhodesain (Trypanosoma brucei rhodesiense, UniProt Q95PM0); assay: Inhibition of Trypanosoma brucei rhodesiense rhodesain using Cbz-Phe-Arg-AMC as substrate by fluorimetric method
Method in brief: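 Fluorescence-based protease assay. IC50 was converted to Ki by the Cheng-Prusoff equation. Values are the average of two measurements, each run in duplicate.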

[5] = target: Cytochrome P450 3A4 (Homo sapiens, UniProt P08684); assay: Inhibition of CYP3A4 in human liver microsomes using DBF as substrate by fluorescence assay; assay type: ADME
[6] = system: Trypanosoma brucei rhodesiense; assay: Antitrypanosomal activity against bloodstream form of Trypanosoma brucei rhodesiense STIB 900 assessed as parasite growth inhibition incubated for 24 to 48 hrs followed by 72 hrs recovery by Alamar blue assay; assay type: functional
[7] = Effective permeability of the compound after 15 hrs by PAMPA; assay type: physicochemical; settings: read-out: Peff
[8] = Drug uptake in rat cerebrospinal fluid at 3 mg/kg administered via infusion over 30 mins; assay type: ADME, organism-based; settings: iv, read-out: Drug uptake; method in brief: as §2
[9] = Octanol-water intrinsic distribution co-efficient, log D of the compound at 100 uM at pH 7.4 after 16 to 22 hrs by CAMDIS assay; assay type: physicochemical
Method in brief: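 Distribution between octanol and aqueous buffer at pH 7.4, CAMDIS carrier-mediated system.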

[10] = system: Trypanosoma brucei rhodesiense; assay: Antitrypanosomal activity against bloodstream form of Trypanosoma brucei rhodesiense STIB 900 infected in NMRI mouse assessed as reduction of parasitemia at 25 mg/kg, ip bid administered for 4 consecutive days starting 3 days post infection measured 24 hrs post last dose; assay type: functional, organism-based
Method in brief: (§3)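 Mice infected with T. b. rhodesiense STIB900 (acute model); dosing from day 3 post-infection on four consecutive days, 25 mg kg⁻¹ i.p. twice daily, 0.1 mL/10 g; three infected-untreated controls; parasitaemia monitored by tail-snip blood smears twice weekly for two weeks, then weekly to day 60; relapse day recorded post-infection.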

[11] = Volume of distribution at steady state in C57BL/6J mouse administered via iv as bolus dose by LC-MS/MS analysis; assay type: ADME, organism-based; settings: in vivo, read-out: Vdss
Method in brief: (§4)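 Male adult C57BL/6J mice, single i.v. bolus in N-methylpyrrolidinone/40% aqueous hydroxypropyl-γ-cyclodextrin (30/70); blood at 5, 15, 30 min, 1, 2, 4, 8 h; plasma by centrifugation, stored −20 °C; LC–MS/MS; non-compartmental analysis.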

[12] = target: T1, Cathepsin K (Homo sapiens, UniProt P43235); assay: Inhibition of human cathepsin K
T1 sequence (P43235 whole entry): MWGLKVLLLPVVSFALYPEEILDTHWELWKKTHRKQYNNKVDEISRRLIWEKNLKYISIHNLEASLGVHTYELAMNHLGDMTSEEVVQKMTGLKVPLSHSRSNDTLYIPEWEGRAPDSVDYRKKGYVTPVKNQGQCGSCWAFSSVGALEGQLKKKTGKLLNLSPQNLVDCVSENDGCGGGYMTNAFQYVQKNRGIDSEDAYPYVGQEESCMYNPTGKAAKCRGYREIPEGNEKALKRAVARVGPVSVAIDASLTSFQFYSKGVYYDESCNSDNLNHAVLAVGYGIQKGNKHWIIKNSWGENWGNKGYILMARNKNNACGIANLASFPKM

[13] = Ratio of drug level in rat CSF to plasma at 3 mg/kg administered via infusion over 30 mins; settings: iv
[14] = target: Procathepsin L (Homo sapiens, UniProt P07711); assay: Inhibition of human CatL using Cbz-Phe-Arg-AMC as substrate measured over 30 mins by fluorimetric method
[15] = target: Cathepsin S (Homo sapiens, UniProt P25774); assay: Inhibition of human cathepsin S
[16] = target: Cytochrome P450 2C9 (Homo sapiens, UniProt P11712); assay: Inhibition of CYP2C9 in human liver microsomes using MFC as substrate by fluorescence assay
[17] = target: T2, Cathepsin L2 (Homo sapiens, UniProt O60911); assay: Inhibition of human cathepsin V
T2 sequence (O60911 whole entry): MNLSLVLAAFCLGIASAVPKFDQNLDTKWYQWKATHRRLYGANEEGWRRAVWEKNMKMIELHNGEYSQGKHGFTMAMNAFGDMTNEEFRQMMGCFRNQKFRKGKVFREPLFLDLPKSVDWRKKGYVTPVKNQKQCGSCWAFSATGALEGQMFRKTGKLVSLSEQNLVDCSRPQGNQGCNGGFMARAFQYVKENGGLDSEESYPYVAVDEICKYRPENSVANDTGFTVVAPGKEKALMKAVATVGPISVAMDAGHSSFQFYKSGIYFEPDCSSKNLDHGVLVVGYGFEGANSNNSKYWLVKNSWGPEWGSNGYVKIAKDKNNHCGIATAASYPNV

[18] = Drug uptake in bloodstream form of Trypanosoma brucei rhodesiense STIB 900 infected NMRI mouse blood at 25 mg/kg, ip bid administered for 4 consecutive days starting 3 days post infection measured at 1 hr post last dose; assay type: ADME, organism-based; settings: read-out: Drug uptake
[19] = Drug uptake in bloodstream form of Trypanosoma brucei rhodesiense STIB 900 infected NMRI mouse blood at 25 mg/kg, ip bid administered for 4 consecutive days starting 3 days post infection measured at 4 hrs post last dose; assay type: ADME, organism-based; settings: read-out: Drug uptake
[20] = Half life in C57BL/6J mouse administered via iv as bolus dose by LC-MS/MS analysis; assay type: ADME, organism-based; settings: in vivo; method in brief: as §4
[21] = Ratio of drug level in rat brain to plasma at 3 mg/kg administered via infusion over 30 mins; settings: iv
[22] = Ratio of drug level in brain to plasma in C57BL/6J mouse administered via iv as bolus dose by LC-MS/MS analysis
[23] = Solubility of the compound at pH 6.5 by LYSA; assay type: physicochemical; settings: buffer
Method in brief: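 Lyophilisation solubility assay at pH 6.5.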

[24] = target: Cathepsin B (Homo sapiens, UniProt P07858); assay: Inhibition of human cathepsin B
[25] = system: MDR1; assay: Efflux ratio of permeability across pig LLC-PK1 cells expressing human MDR1 at 1 uM after 3.5 hrs by LC-MS/MS analysis; assay type: ADME, cell-based, Sus scrofa; method in brief: as §1
[26] = system: Trypanosoma brucei rhodesiense; assay: Antitrypanosomal activity against bloodstream form of Trypanosoma brucei rhodesiense STIB 900 infected in NMRI mouse assessed as days required to prevent relapse of trypanosome at 25 mg/kg, ip bid administered for 4 consecutive days starting 3 days post infection; assay type: functional; method in brief: as §3
[27] = target: Cytochrome P450 2D6 (Homo sapiens, UniProt P10635); assay: Inhibition of CYP2D6 in human liver microsomes using AMMC as substrate by fluorescence assay; assay type: ADME
[28] = system: Trypanosoma brucei rhodesiense; assay: Antitrypanosomal activity against bloodstream form of Trypanosoma brucei rhodesiense STIB 900 infected in NMRI mouse assessed as mouse survival at 25 mg/kg, ip bid administered for 4 consecutive days starting 3 days post infection (reference value: 13 days); assay type: functional
Method in brief: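 T. b. rhodesiense STIB900 acute mouse infection model. Dosing was 25 mg/kg i.p. twice daily for 4 consecutive days, starting 3 days post-infection, at 0.1 mL/10 g. Three infected mice served as untreated controls without vehicle. Parasitaemia was followed by tail-blood smears twice weekly for two weeks, then weekly to day 60. Relapse day and mean survival days were recorded.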

[29] = Drug uptake in rat brain at 3 mg/kg administered via infusion over 30 mins; assay type: ADME, organism-based; settings: iv, read-out: Drug uptake; method in brief: as §2
[30] = Clearance in C57BL/6J mouse administered via iv as bolus dose by LC-MS/MS analysis; assay type: ADME, organism-based; settings: in vivo; method in brief: as §4
[31] = system: Trypanosoma brucei brucei; assay: Antitrypanosomal activity against Trypanosoma brucei brucei TC 221 assessed as parasite growth inhibition after 72 hrs by Alamar blue assay; assay type: functional; settings: TC 221, 72 h

Chain of Procathepsin L (P07711 whole entry): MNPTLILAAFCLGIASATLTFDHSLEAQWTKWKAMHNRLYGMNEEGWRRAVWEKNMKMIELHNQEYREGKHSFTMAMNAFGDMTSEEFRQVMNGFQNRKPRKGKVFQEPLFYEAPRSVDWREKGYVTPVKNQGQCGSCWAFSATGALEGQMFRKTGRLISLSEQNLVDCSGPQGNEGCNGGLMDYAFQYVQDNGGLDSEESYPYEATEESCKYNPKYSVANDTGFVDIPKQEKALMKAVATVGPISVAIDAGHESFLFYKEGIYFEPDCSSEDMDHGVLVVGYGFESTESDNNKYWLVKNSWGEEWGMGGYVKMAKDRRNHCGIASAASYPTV
Chain of Rhodesain (Q95PM0 whole entry): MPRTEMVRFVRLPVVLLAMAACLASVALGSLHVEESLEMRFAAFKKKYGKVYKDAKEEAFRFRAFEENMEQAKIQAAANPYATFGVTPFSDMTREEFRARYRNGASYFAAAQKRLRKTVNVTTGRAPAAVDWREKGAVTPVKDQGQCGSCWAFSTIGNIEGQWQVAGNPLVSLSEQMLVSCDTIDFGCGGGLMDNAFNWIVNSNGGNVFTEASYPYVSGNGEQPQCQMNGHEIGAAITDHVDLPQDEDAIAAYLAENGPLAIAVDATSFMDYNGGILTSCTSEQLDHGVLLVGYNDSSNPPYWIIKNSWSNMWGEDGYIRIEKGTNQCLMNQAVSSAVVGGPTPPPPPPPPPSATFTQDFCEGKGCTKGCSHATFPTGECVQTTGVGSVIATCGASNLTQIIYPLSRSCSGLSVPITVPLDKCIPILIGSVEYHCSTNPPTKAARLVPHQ
Chain of Cathepsin S (P25774 whole entry): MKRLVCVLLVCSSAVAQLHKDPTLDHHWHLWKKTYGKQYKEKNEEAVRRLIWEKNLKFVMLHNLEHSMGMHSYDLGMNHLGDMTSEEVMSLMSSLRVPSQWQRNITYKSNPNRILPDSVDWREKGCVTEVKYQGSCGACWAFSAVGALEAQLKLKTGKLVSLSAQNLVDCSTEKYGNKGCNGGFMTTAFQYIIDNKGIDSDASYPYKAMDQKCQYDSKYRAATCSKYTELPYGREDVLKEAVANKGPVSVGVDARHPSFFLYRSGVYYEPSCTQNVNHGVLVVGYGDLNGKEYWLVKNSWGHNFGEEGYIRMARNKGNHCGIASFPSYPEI
Chain of Cytochrome P450 3A4 (P08684 whole entry): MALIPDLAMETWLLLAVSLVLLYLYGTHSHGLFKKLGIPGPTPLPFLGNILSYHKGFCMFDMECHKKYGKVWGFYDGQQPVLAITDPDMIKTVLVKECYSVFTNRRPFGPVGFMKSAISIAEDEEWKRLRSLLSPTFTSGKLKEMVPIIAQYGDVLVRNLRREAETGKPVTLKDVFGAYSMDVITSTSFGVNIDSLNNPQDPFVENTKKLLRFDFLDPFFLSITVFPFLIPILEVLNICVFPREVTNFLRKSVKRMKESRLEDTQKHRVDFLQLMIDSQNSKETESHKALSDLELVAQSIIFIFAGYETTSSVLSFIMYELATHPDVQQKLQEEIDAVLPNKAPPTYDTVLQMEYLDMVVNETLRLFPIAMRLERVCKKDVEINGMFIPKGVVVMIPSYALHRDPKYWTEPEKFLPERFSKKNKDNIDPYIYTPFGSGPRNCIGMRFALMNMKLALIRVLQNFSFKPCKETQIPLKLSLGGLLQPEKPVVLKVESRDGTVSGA
Chain of Cytochrome P450 2C9 (P11712 whole entry): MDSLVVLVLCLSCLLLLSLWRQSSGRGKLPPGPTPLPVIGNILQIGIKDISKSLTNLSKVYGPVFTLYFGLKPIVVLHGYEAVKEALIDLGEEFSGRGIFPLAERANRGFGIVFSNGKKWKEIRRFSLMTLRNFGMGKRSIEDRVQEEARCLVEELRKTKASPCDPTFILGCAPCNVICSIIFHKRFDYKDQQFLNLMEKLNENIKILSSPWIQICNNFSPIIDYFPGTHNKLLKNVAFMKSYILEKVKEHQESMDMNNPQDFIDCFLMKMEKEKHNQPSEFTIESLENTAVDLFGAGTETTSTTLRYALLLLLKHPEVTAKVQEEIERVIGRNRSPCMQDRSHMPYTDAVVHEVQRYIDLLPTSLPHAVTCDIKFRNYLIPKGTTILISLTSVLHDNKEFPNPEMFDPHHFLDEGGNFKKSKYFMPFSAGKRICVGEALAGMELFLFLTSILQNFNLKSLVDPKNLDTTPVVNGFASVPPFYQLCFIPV
Chain of Cytochrome P450 2D6 (P10635 whole entry): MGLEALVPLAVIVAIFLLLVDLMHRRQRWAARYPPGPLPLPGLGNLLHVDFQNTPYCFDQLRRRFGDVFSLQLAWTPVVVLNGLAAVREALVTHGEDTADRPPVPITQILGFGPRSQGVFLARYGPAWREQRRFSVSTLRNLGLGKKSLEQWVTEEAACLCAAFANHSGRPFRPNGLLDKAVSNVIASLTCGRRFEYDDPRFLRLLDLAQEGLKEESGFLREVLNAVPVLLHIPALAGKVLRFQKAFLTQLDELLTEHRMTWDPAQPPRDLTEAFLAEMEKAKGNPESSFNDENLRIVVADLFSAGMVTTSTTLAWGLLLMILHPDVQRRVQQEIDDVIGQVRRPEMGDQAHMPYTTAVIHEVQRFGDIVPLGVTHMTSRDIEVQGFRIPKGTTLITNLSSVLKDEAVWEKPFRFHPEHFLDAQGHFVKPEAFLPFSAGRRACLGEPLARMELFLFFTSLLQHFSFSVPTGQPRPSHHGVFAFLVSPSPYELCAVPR

Work on N#CC1(NC(=O)[C@@H]2Cc3ccc(c(Cl)c3)OCCCCOc3cc(C(F)(F)F)ccc3C(=O)N2)CC1 yielded a concentration at 16 h [1] of 4.8 ng/mL, an efflux ratio at 3.5 h, 1 µM [2] of 53 and a concentration at 0.5 h [3] of 404 ng/mL. The Ki [4] was 0.011 µM, the IC50 [5] was 43 µM and the IC50 [6] was 0.01 µM. It also gave a Papp at 15 h [7] of 0.4 ×10⁻⁶ cm/s, a concentration at 0.5 h [8] of 2.3 ng/mL and a logD at 100 µM [9] of 3.7. The Activity [10] was “Active”, the Vd [11] was 7.2 L/kg and the IC50 [12] was no less than 25 µM. It also gave a Kp at 0.5 h [13] of 0.006, a Ki [14] of 0.01 µM and an IC50 [15] of 2.7 µM. It also gave an IC50 [16] of 16 µM, an IC50 [17] of 1.04 µM and a concentration at 1 h [18] of 237 ng/mL. It also gave a concentration at 4 h [19] of 15.1 ng/mL, a half-life [20] of 2.7 h and a Kp at 0.5 h [21] of 0.7. It also gave a Kp [22] of less than 0.5, a solubility [23] of 12 µg/mL (≈ 23 µM) and an IC50 [24] of 9 µM. It also gave an efflux ratio at 3.5 h, 1 µM [25] of 26, a Time [26] of 10.2 days and an IC50 [27] of 11 µM. For the same compound, the Survival [28] was 16.3 days, the concentration at 0.5 h [29] was 256 ng/g and the clearance [30] was 79 mL/min/kg. The IC50 [31] was 0.004 µM.
